Hits are enriched below; roughly 1.5% of the tested compounds scored in any of these assays.
RAD54 branch: RAD54 (human) branch migration inhibition. RAD54 Holliday junction branch migration, FAM/BHQ fluorescence. AID 602329. Q92698. inhibition, % at 10.4 µM. hit rate 0.14% among 360,000;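 active = mean normalized replicate activity at least 40 and at least half of replicates scoring 40 or more; inconclusive = only one of the two criteria met; inactive = mean below 40 and under half of replicates reaching 40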;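 note: 0% = median of neutral control wells and 100% = median of positive control wells; inhibitors cause a drop in the FAM fluorescence signal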
RAD52 anneal inh: inhibitors of human RAD52 DNA annealing | hit rate 0.46% among 360,000 | AID 651710 | inhibition, % at 18.7 µM | recombinant RAD52 DNA annealing, FRET fluorescence | P43351;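 active = every replicate showing at least 50% inhibition; inconclusive = mean inhibition at least 50% but not in every replicate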
MLL AF4-AF9 inh: blocks AF4 peptide binding to human AF9 | P42568 | AlphaScreen, biotin-AF4 peptide binding to FLAG-AF9 | inhibition, % at 10 µM | hit rate 0.47% among 350,000;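 active = every replicate reaching a set inhibition limit, whatever the replicate mean, cut at about 25% in these data; inconclusive = mean inhibition reaches that limit but some replicates miss it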;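 note: 0% = plate neutral control median and 100% = total signal loss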
S100A4 inh HTS: blocks human S100A4 binding to myosin IIA peptide; P26447; S100A4/TAMRA-MyoIIA peptide fluorescence polarization; inhibition, % at 10.7 µM; hit rate 0.14% among 360,000; AID 652163;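 active = mean inhibition of at least 70% across replicates, with every replicate also reaching that level; inconclusive = mean inhibition reaches 70% but some replicates fall short; inactive = mean inhibition below 70%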
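Test system: S100A4 monomer protein; Medium: HEPES pH 7.2 with CaCl2, KCl, NaCl, DTT, Triton; Probe or stimulus: TAMRA-labelled myosin IIA heavy-chain peptide probe, 5 nM; Doses: one dose per compound; Times: polarization read 5 min after assay mix addition, stable 5–60 min; Benchmarks: neutral control DMSO, positive control TFP.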
dFosB activator: mouse delta FosB homodimer activation; purified delta FosB, TAMRA-CDK5 oligo fluorescence polarization; percent of positive-control signal above neutral wells; activation, % at 25 µM; hit rate 0.99% among 340,000; P13346; AID 493131;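 active = mean activation above about 17%, with every replicate also reaching it, limit read from the data, passing the limit was not always enough; inconclusive = only one of the two conditions met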
Numbers without * were called inactive; ? = inconclusive; . = no result shown.

SMILES | RAD54 branch | RAD52 anneal inh | MLL AF4-AF9 inh | S100A4 inh HTS | dFosB activator
O=C(Nc1ccc(N2CCCC2)cc1)c1ccc(Cl)cc1Cl | 3 | 3 | -2 | 0 | 0
CC(=O)Nc1nc2cc3c(cc2s1)OCCO3 | 6 | -9 | 0 | -2 | 3
C[C@H](CO)N1C[C@H](C)[C@@H](CN(C)S(C)(=O)=O)Oc2c(NC(=O)NC3CCCCC3)cccc2C1=O | 2 | 2 | -1 | -3 | .
Cc1noc(C)c1NC(=O)Nc1ccc2c(c1)C(=O)N([C@@H](C)CO)C[C@H](C)[C@@H](CN(C)C(=O)C1CCCCC1)OCCCC[C@H](C)O2 | -11 | 5 | 2 | -3 | .
CCOC(=O)CSC1=C(C#N)C(c2ccc(C)o2)CC(=O)N1 (stereo unspecified) | -2 | -17 | 30* | -3 | 1
CC(C)C#Cc1ccc([C@H]2[C@H]3CN(S(=O)(=O)Cc4ccccc4)CCCCN3[C@H]2CO)cc1 | 0 | . | . | . | .
CCCNC(=O)N1CCC2(CC1)CN(C(=O)NC1CCCC1)[C@@H](CO)c1[nH]c3cc(OC)ccc3c12 | . | -2 | 1 | 28 | .
Cc1ccc(NC(=S)N(CCCN2CCCC2)Cc2cccn2Cc2ccc(Cl)cc2)cc1Cl | -4 | -4 | ? | 4 | 69*
Fc1cccc(CN2C[C@@H]3N[C@H](C2)[C@@H]3c2ccc(-c3cccc(F)c3)cc2)c1 | . | 86* | 11 | 49 | .
CCCNC(=O)Nc1ccc2c(c1)OC[C@@H](C)N(C(=O)CC)C[C@@H](C)[C@H](OC)CN(C)C2=O | . | -4 | -3 | 5 | .
Cc1noc(C)c1S(=O)(=O)Nc1ccc2c(c1)C(=O)N([C@H](C)CO)C[C@@H](C)[C@H](CN(C)Cc1ccc(C(=O)O)cc1)O2 | -1 | -13 | -1 | 3 | .
CCCN(C)C[C@H]1OCCCC[C@H](C)Oc2ccc(NC(=O)C3CCCCC3)cc2C(=O)N([C@H](C)CO)C[C@H]1C | 2 | 1 | 1 | 1 | .
C[C@@H](O)C1NC(=O)[C@H](CCCCN)NC(=O)c2cc([N+](=O)[O-])cc(F)c2NCCCC[C@@H](C(N)=O)NC1=O (stereo partly specified) | 54* | . | . | . | ?
Cc1cc(Cl)ccc1NC(=O)C(=O)N/N=C/c1ccc2c(c1)OCO2 | -6 | -9 | 0 | -7 | -4
COc1ccc(NC(=S)N(CCCN2CCCC2)Cc2cccn2Cc2ccc(Cl)cc2)cc1Cl | 16 | -7 | 33* | -5 | 48*
CCN(Cc1ccccc1)S(=O)(=O)c1ccc(C(=O)N(CCCN(C)C)c2nc3cc4c(cc3s2)OCCO4)cc1 | 11 | 24 | 12 | 0 | 42*
Cc1ccc(C(=O)N/N=C\c2cccc(OC(=O)c3cccc(F)c3)c2)cn1 | -6 | -17 | 0 | 0 | -17
COCC(=O)Nc1ccc2c(c1)OC[C@@H](C)N(CC1CCCCC1)C[C@H](C)[C@@H](OC)CN(C)C2=O | -14 | -1 | 4 | 9 | .
CC(C)NC(=O)N1[C@@H](CO)[C@@H](c2ccccc2)C12CN(C(=O)Cc1cccnc1)C2 | . | 4 | -8 | 125* | .
C[C@@H]1CN([C@@H](C)CO)C(=O)c2cc(NS(C)(=O)=O)ccc2O[C@@H](C)CCCCO[C@H]1CN(C)Cc1ccc(C(F)(F)F)cc1 | . | -3 | 0 | -5 | .
COc1ccccc1NC(=O)CCNC(=O)Cn1ccc2ccccc2c1=O | 3 | -2 | . | 3 | 4
Nc1c(N(CCC2=CCCCC2)C(=O)Cc2ccc(F)cc2)c(=O)[nH]c(=O)n1Cc1ccccc1 | . | -11 | 0 | 2 | 4
Cn1cc(SCC(=O)NC2CCCC2)c2ccccc21 | -11 | -17 | -2 | 87* | -2
O=C(Nc1ccc(N2CCCC2)c(Cl)c1)c1ccc(Br)o1 | 6 | -23 | . | 1 | 43*
O=C(Nc1cccc(Cl)c1)N1C[C@@H]2[C@H](c3ccccc31)[C@H](CO)N2C(=O)C1CCCC1 | -9 | -8 | 2 | -11 | .
CC(C)c1ccc2c(c1)C(N1CCNCC1)Cc1ccc(F)cc1S2 (stereo unspecified) | . | 2 | 12 | -4 | .
CN(C)c1ccc(CN2CCC(C(=O)NC(c3ccc(F)cc3)c3ccc4ccccc4n3)CC2)cc1 (stereo unspecified) | 7 | 5 | 42* | 0 | .
O=C(C[C@@H]1CC[C@H]2[C@@H](COC[C@H](O)CN2S(=O)(=O)c2ccccc2)O1)NCC1CCCCC1 | -5 | 53* | 39* | 22 | .

Screens (PubChem BioAssay)
